Measured values: ChEMBL document CHEMBL3877264, “Quinolidene-rhodanine conjugates: Facile synthesis and biological evaluation” (Eur J Med Chem, 2017)
In brackets after ≈: the same amount, converted by molar mass.

What was measured:
Format in all cases: functional
[1] = test system: Mycobacterium tuberculosis; assay: Growth inhibition of Mycobacterium bovis BCG ATCC 35743 at dormant stage measured after 12 days by nitrate reductase dye based two fold dilution method; settings: BCG str. ATCC 35743, 288 h
Method in brief: (§1)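 M. bovis BCG was grown in Dubos medium and assayed in Mycobacterium pheli minimal medium (pH 6.6), with compounds from DMSO stocks. Incubation lasted 8 days for active and 12 days for dormant cultures. Viability was read by nitrate reductase at 540 nm against cell-free blanks, with vehicle set as 100% growth. Primary screen was at 30, 10 and 3 µg/ml, in triplicate, mean ± SD. MIC was taken from dose-response curves.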

Bacillus subtilis [2] = assay: Growth inhibition of Bacillus subtilis NCIM 2079 at 3 ug/ml measured after 12 hrs relative to control; settings: NCIM 2079, 12 h, read-out: GI
Method in brief: (§2)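 Bacteria grown in LB at 37 °C and 180 rpm to OD 1. Compounds added to wells, then 0.1% inoculum of 1 OD culture (620 nm). Growth read as OD at 620 nm after 8 h for gram-negative and after 12 h for gram-positive strains.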

Staphylococcus aureus [3] = assay: Growth inhibition of Staphylococcus aureus NCIM 2010 at 3 ug/ml measured after 12 hrs relative to control; settings: NCIM 2010, 12 h, read-out: GI; method in brief: as §2
Escherichia coli [4] = assay: Growth inhibition of Escherichia coli NCIM 2688 at 3 ug/ml measured after 8 hrs relative to control; settings: NCIM 2688, 8 h, read-out: GI; method in brief: as §2
Escherichia coli [5] = assay: Growth inhibition of Escherichia coli NCIM 2688 at 10 ug/ml measured after 8 hrs relative to control; settings: NCIM 2688, 8 h, read-out: GI; method in brief: as §2
Escherichia coli [6] = assay: Antibacterial activity against Escherichia coli NCIM 2688 measured after 8 hrs; settings: NCIM 2688, 8 h; method in brief: as §2
Escherichia coli [7] = assay: Growth inhibition of Escherichia coli NCIM 2688 at 30 ug/ml measured after 8 hrs relative to control; settings: NCIM 2688, 8 h, read-out: GI; method in brief: as §2
Candida albicans = assay: Antifungal activity against Candida albicans NCIM 3471 by standard agar method
Method in brief: (§3)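 MICs determined by standard agar method; DMSO as solvent control.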

[8] = test system: Mycobacterium tuberculosis; assay: Growth inhibition of Mycobacterium bovis BCG ATCC 35743 at dormant stage at 30 ug/ml measured after 12 days by nitrate reductase dye based two fold dilution method relative to control; settings: BCG str. ATCC 35743, 288 h, read-out: GI; method in brief: as §1
Bacillus subtilis [9] = assay: Growth inhibition of Bacillus subtilis NCIM 2079 at 10 ug/ml measured after 12 hrs relative to control; settings: NCIM 2079, 12 h, read-out: GI; method in brief: as §2
Aspergillus niger = assay: Antifungal activity against Aspergillus niger NCIM 1196 by standard agar method; method in brief: as §3
[10] = test system: Mycobacterium tuberculosis; assay: Growth inhibition of Mycobacterium tuberculosis H37Ra ATCC 25177 at dormant stage measured after 12 days by XTT dye based two fold dilution method; settings: H37Ra ATCC 25177, 288 h
Method in brief: (§4)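 MTB H37Ra was grown in Dubos medium, then exposed in Mycobacterium pheli minimal medium (pH 6.6) to compounds dissolved in DMSO. The assay ended on day 8 (active) or day 12 (dormant). Viable cells were measured by XTT reduction menadione assay at 470 nm, blank-corrected, relative to vehicle control. Triplicates were expressed as mean ± SD. MIC came from dose-response curves.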

[11] = Antifungal activity against Fusarium oxysporum NCIM 1332 by standard agar method; method in brief: as §3
[12] = test system: Mycobacterium tuberculosis; assay: Growth inhibition of Mycobacterium bovis BCG ATCC 35743 at dormant stage at 10 ug/ml measured after 12 days by nitrate reductase dye based two fold dilution method relative to control; settings: BCG str. ATCC 35743, 288 h, read-out: GI; method in brief: as §1
[13] = test system: Mycobacterium tuberculosis; assay: Growth inhibition of Mycobacterium bovis BCG ATCC 35743 at active stage measured after 8 days by nitrate reductase dye based two fold dilution method; settings: BCG str. ATCC 35743, 192 h; method in brief: as §1
Staphylococcus aureus [14] = assay: Growth inhibition of Staphylococcus aureus NCIM 2010 at 30 ug/ml measured after 12 hrs relative to control; settings: NCIM 2010, 12 h, read-out: GI; method in brief: as §2
Pseudomonas fluorescens [15] = assay: Antibacterial activity against Pseudomonas fluorescens NCIM 2036 measured after 8 hrs; settings: NCIM 2036, 8 h; method in brief: as §2
Aspergillus flavus = assay: Antifungal activity against Aspergillus flavus NCIM 539 by standard agar method; method in brief: as §3
Staphylococcus aureus [16] = assay: Antibacterial activity against of Staphylococcus aureus NCIM 2010 measured after 12 hrs; settings: NCIM 2010, 12 h; method in brief: as §2
[17] = Antifungal activity against Cryptococcus neoformans NCIM 576 by standard agar method; method in brief: as §3
Staphylococcus aureus [18] = assay: Growth inhibition of Staphylococcus aureus NCIM 2010 at 10 ug/ml measured after 12 hrs relative to control; settings: NCIM 2010, 12 h, read-out: GI; method in brief: as §2
Bacillus subtilis [19] = assay: Growth inhibition of Bacillus subtilis NCIM 2079 at 30 ug/ml measured after 12 hrs relative to control; settings: NCIM 2079, 12 h, read-out: GI; method in brief: as §2
Bacillus subtilis [20] = assay: Antibacterial activity against Bacillus subtilis NCIM 2079 measured after 12 hrs; settings: NCIM 2079, 12 h; method in brief: as §2
[21] = test system: Mycobacterium tuberculosis; assay: Growth inhibition of Mycobacterium bovis BCG ATCC 35743 at dormant stage at 3 ug/ml measured after 12 days by nitrate reductase dye based two fold dilution method relative to control; settings: BCG str. ATCC 35743, 288 h, read-out: GI; method in brief: as §1
[22] = test system: Mycobacterium tuberculosis; assay: Growth inhibition of Mycobacterium tuberculosis H37Ra ATCC 25177 at active stage measured after 8 days by XTT dye based two fold dilution method; settings: H37Ra ATCC 25177, 192 h; method in brief: as §4
Pseudomonas fluorescens [23] = assay: Growth inhibition of Pseudomonas fluorescens NCIM 2036 at 10 ug/ml measured after 8 hrs relative to control; settings: NCIM 2036, 8 h, read-out: GI; method in brief: as §2
Pseudomonas fluorescens [24] = assay: Growth inhibition of Pseudomonas fluorescens NCIM 2036 at 30 ug/ml measured after 8 hrs relative to control; settings: NCIM 2036, 8 h, read-out: GI; method in brief: as §2
Pseudomonas fluorescens [25] = assay: Growth inhibition of Pseudomonas fluorescens NCIM 2036 at 3 ug/ml measured after 8 hrs relative to control; settings: NCIM 2036, 8 h, read-out: GI; method in brief: as §2

Row | SMILES | IC50 [1] | IC90 [1] | inhibition of growth at 3 µg/mL (Bacillus subtilis [2]) | inhibition of growth at 3 µg/mL (Staphylococcus aureus [3]) | inhibition of growth at 3 µg/mL (Escherichia coli [4]) | inhibition of growth at 10 µg/mL (Escherichia coli [5]) | MIC (Escherichia coli [6]) | inhibition of growth at 30 µg/mL (Escherichia coli [7]) | MIC (Candida albicans) | inhibition of growth at 30 µg/mL [8] | inhibition of growth at 10 µg/mL (Bacillus subtilis [9]) | MIC (Aspergillus niger) | IC50 [10] | IC90 [10] | MIC [11] | inhibition of growth at 10 µg/mL [12] | IC50 [13] | IC90 [13] | inhibition of growth at 30 µg/mL (Staphylococcus aureus [14]) | MIC (Pseudomonas fluorescens [15]) | also measured
1 | O=C(O)CCN1C(=O)/C(=C/c2cc3ccccc3nc2Cl)SC1=S | > 30 µg/mL | > 30 µg/mL | 3% | -28.2% | -47.5% | -52.5% | > 30 µg/mL | -59% | 100 µg/mL (≈ 264 µM) | 49.1% | 6.32% | 75 µg/mL (≈ 198 µM) | > 30 µg/mL | > 30 µg/mL | 125 µg/mL (≈ 330 µM) | -18.9% | > 30 µg/mL | > 30 µg/mL | -22.9% | > 30 µg/mL | MIC (Aspergillus flavus): 50 µg/mL (≈ 132 µM); MIC (Staphylococcus aureus [16]): > 30 µg/mL; MIC [17]: 50 µg/mL (≈ 132 µM); inhibition of growth at 10 µg/mL (Staphylococcus aureus [18]): -20.6%; inhibition of growth at 30 µg/mL (Bacillus subtilis [19]): 6.41%; MIC (Bacillus subtilis [20]): > 30 µg/mL; inhibition of growth at 3 µg/mL [21]: -3.3%; IC50 [22]: > 30 µg/mL; IC90 [22]: > 30 µg/mL; inhibition of growth at 10 µg/mL (Pseudomonas fluorescens [23]): -0.29%; inhibition of growth at 30 µg/mL (Pseudomonas fluorescens [24]): -6.76%; inhibition of growth at 3 µg/mL (Pseudomonas fluorescens [25]): -48%
2 | Cc1cccc2cc(/C=C3\SC(=S)N(CCC(=O)O)C3=O)c(Cl)nc12 | > 30 µg/mL | > 30 µg/mL | -3.04% | -4.02% | 8.12% | 4.27% | > 30 µg/mL | 10.5% | 50 µg/mL (≈ 127 µM) | 24.8% | -5.28% | 75 µg/mL (≈ 191 µM) | > 30 µg/mL | > 30 µg/mL | 100 µg/mL (≈ 255 µM) | 27.9% | > 30 µg/mL | > 30 µg/mL | -12.1% | > 30 µg/mL | MIC (Aspergillus flavus): 150 µg/mL (≈ 382 µM); MIC (Staphylococcus aureus [16]): > 30 µg/mL; MIC [17]: 100 µg/mL (≈ 255 µM); inhibition of growth at 10 µg/mL (Staphylococcus aureus [18]): -19.7%; inhibition of growth at 30 µg/mL (Bacillus subtilis [19]): -5.57%; MIC (Bacillus subtilis [20]): > 30 µg/mL; inhibition of growth at 3 µg/mL [21]: 17.2%; IC50 [22]: > 30 µg/mL; IC90 [22]: > 30 µg/mL; inhibition of growth at 10 µg/mL (Pseudomonas fluorescens [23]): -2.3%; inhibition of growth at 30 µg/mL (Pseudomonas fluorescens [24]): 16%; inhibition of growth at 3 µg/mL (Pseudomonas fluorescens [25]): 4.57%
